This is an account of results in ChEMBL document CHEMBL2331427, “Synthesis and biological evaluation of thieno [2',3':4,5]pyrimido[1,2-b][1,2,4]triazines and thieno[2,3-d][1,2,4]triazolo[1,5-a]pyrimidines as anti-inflammatory and analgesic agents” (Eur J Med Chem, 2013).

A word on the inhibition in vivo: it is how much of the control response was suppressed. As usually defined, the ED50 is the dose that gives a 50% effect, or the effect in half of the subjects.

Each structure is given as a SMILES string.

Data set [1] concerns Rattus norvegicus. Description: Antiinflammatory activity in albino rat assessed as inhibition of formalin-induced paw edema at 20 mg/kg, po qd administered 7 days measured on day 1 post formalin challenge by plethysmometric analysis relative to control. It is filed as functional. Summed up:
(§1)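 Sub-acute model in rats. Compounds given orally at 20 mg/kg daily for 7 consecutive days. 2% formalin (0.1 ml) injected subplantar into left hind paw under light ether anaesthesia 1 h after the day-1 dose, with a second injection on day 3. Paw volume measured plethysmographically on days 1 and 8. Inhibition calculated versus control.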

The test system of data set [2] is Rattus norvegicus. Put plainly: Antiinflammatory activity in albino rat assessed as inhibition of formalin-induced paw edema at 20 mg/kg, po administered 1 hr prior to formalin challenge measured after 1 hr by plethysmometric analysis relative to control. Format: functional. The procedure, abridged:
(§2)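 Male albino rats, 180-200 g, five per group. Test compounds given orally at 20 mg/kg; diclofenac Na reference at 20 mg/kg po. After 1 h, 2% formalin (0.1 ml) injected subplantar into left hind paw under light ether anaesthesia. Paw volume read by water plethysmometer at 0, 1, 2 and 4 h. % inhibition of edema increase (Vt−Vo) calculated versus control; mean ± S.E.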

For data set [3], the system named is Rattus norvegicus. Description: Antiinflammatory activity in albino rat assessed as inhibition of formalin-induced paw edema at 20 mg/kg, po administered 1 hr prior to formalin challenge measured after 2 hrs by plethysmometric analysis relative to control. It is filed as functional. The procedure, abridged: as §2
Data set [4] deals with Rattus norvegicus. Description: Antiinflammatory activity in albino rat assessed as inhibition of formalin-induced paw edema at 20 mg/kg, po qd administered 7 days measured on day 8 post formalin challenge by plethysmometric analysis relative to control. It is filed as functional. Summed up:
as §1

Data set [5] has as its system Rattus norvegicus. Description: Analgesic activity in albino rat assessed as increase in tail withdrawal latency at 20 mg/kg, po after 1 hr relative to control. It is filed as functional. Summed up: (§3)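 Male albino rats, 120-150 g, five per group, free access to food and water. Compounds given orally at 20 mg/kg; control group kept, diclofenac Na reference at 20 mg/kg po. Tail withdrawal after immersion in 55 °C water. Reaction time read at 1, 2 and 4 h. Reported as mean ± S.E. and as % increase over basal values. ANOVA with Student-Newman-Keuls, P < 0.05.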

Data set [6] has as its system Rattus norvegicus. Description: Antiinflammatory activity in albino rat assessed as inhibition of formalin-induced paw edema at 20 mg/kg, po administered 1 hr prior to formalin challenge measured after 4 hrs by plethysmometric analysis relative to control. It is filed as functional. Summed up:
as §2

Data set [7] concerns Rattus norvegicus. Description: Analgesic activity in albino rat assessed as increase in tail withdrawal latency at 20 mg/kg, po after 4 hrs relative to control. It is filed as functional. Summed up:
as §3

Data set [8] deals with Rattus norvegicus. Put plainly: Analgesic activity in albino rat assessed as increase in tail withdrawal latency at 20 mg/kg, po after 2 hrs relative to control. It is filed as functional. Summed up: as §3
In data set [9] the test system is Rattus norvegicus. Description: Ulcerogenic activity in albino rat assessed as appearance of hyperemia at 300 mg/kg, po bid administered for 3 days measured after 6 hrs post last dose relative to control. It is filed as toxicity, organism-based. Also on record: dose 300 mg/kg, route oral. The note with it: in vivo. Summed up:
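Rats received 300 mg/kg per day orally as two equal doses at 0 and 12 h for three successive days, with water ad libitum. Controls received 1% gum acacia orally. Animals were killed with diethyl ether 6 h after the last dose. Stomachs were removed and inspected grossly for hyperemia and ulceration. Diclofenac Na served as reference.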

The nature of data set [10]: Acute toxicity in po dosed rat assessed as mortality after 24 hrs. The note with it: in vivo, read-out: ALD50. Format: organism-based. The procedure, abridged:
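Male rats, 180-200 g, groups of five, fasted 24 h before dosing. Compounds given orally at graded doses of 0.1-0.3 g/kg body weight. Mortality at each dose level recorded after 24 h to estimate approximate acute lethal dose (ALD50).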

For data set [11], the system named is Rattus norvegicus. Put plainly: Antiinflammatory activity in po dosed albino rat assessed as inhibition of formalin-induced paw edema administered 1 hr prior to formalin challenge measured after 2 hrs by plethysmometric analysis. Format: functional. The procedure, abridged: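 Male albino rats, 180-200 g, groups of five, dosed orally at 5, 10, 20, 40 and 50 mg/kg. After 1 h, 2% formalin (0.1 ml) injected subplantar into left hind paw. Paw edema inhibition measured plethysmometrically 2 h after formalin injection. ED50 derived from these doses.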

Take `Cc1sc2nc3ncc(-c4ccc(Br)cc4)nn3c(=O)c2c1C`: the inhibition in vivo at 20 mg/kg came out at 33% with Rattus norvegicus [1]; 13% in the data set on Rattus norvegicus [2]; 5% in the data set with Rattus norvegicus [3]; 25% with Rattus norvegicus [4]; 27% in the data set with Rattus norvegicus [6]. Also, the values for the Activity in the data set with Rattus norvegicus [5], in the data set on Rattus norvegicus [7] and in the data set with Rattus norvegicus [8] were 13%, 28% and 24%, respectively.
Consider `Cc1sc2nc3[nH]c(Nc4ccc(Cl)cc4)nn3c(=O)c2c1C`, for which the inhibition in vivo at 20 mg/kg with Rattus norvegicus [1] was 36%; with Rattus norvegicus [2], 9%; with Rattus norvegicus [3] it was 6%; in the data set on Rattus norvegicus [4], 24%; in the data set on Rattus norvegicus [6], 11%. In addition, the Activity in the data set with Rattus norvegicus [5] was determined as 26%; with Rattus norvegicus [7], 54%; with Rattus norvegicus [8], 40%.
Take `Cc1ccc(-c2cnc3nc4sc(C)c(C)c4c(=O)n3n2)cc1`: the inhibition in vivo at 20 mg/kg in the data set on Rattus norvegicus [1] is 25%; with Rattus norvegicus [2], 21%; in the data set on Rattus norvegicus [3], 28%; in the data set with Rattus norvegicus [4] it was 22%; in the data set with Rattus norvegicus [6] it was 27%. The Activity with Rattus norvegicus [5] worked out at 13%; in the data set with Rattus norvegicus [7], 29%; with Rattus norvegicus [8] it was 25%.
Turning to `Cc1nn2c(=O)c3c(C)c(C)sc3nc2[nH]1`, the inhibition in vivo at 20 mg/kg in the data set with Rattus norvegicus [1] worked out at 44%; in the data set on Rattus norvegicus [2], 38%; in the data set with Rattus norvegicus [3] it was 43%; with Rattus norvegicus [4], 31%; in the data set on Rattus norvegicus [6] it was 52%. Also, the Activity result in the data set with Rattus norvegicus [9] is given as “Non-toxic”; with Rattus norvegicus [5], 30%; in the data set with Rattus norvegicus [7], 54%; in the data set on Rattus norvegicus [8], 40%. Also, in data set [10], the LD50 at 24 h is greater than 300 mg/kg. The ED50 in the data set with Rattus norvegicus [11] is 23.4 mg/kg.
On to `Cc1sc2nc3[nH]c(=S)[nH]n3c(=O)c2c1C`, for which the inhibition in vivo at 20 mg/kg in the data set on Rattus norvegicus [1] was determined as 47%; in the data set on Rattus norvegicus [2], 42%; in the data set with Rattus norvegicus [3], 43%; in the data set on Rattus norvegicus [4], 40%; in the data set on Rattus norvegicus [6], 27%. The Activity in the data set on Rattus norvegicus [9] worked out at 20%; in the data set on Rattus norvegicus [5] it was 27%; in the data set on Rattus norvegicus [7], 39%; with Rattus norvegicus [8] it was 35%. The LD50 at 24 h in data set [10] was greater than 300 mg/kg. Besides, the 50% effective dose (ED50) in the data set with Rattus norvegicus [11] came out at 27.5 mg/kg.
With `Cc1sc2nc3[nH]c(CC#N)nn3c(=O)c2c1C`, the inhibition in vivo at 20 mg/kg in the data set on Rattus norvegicus [1] stood at 47%; with Rattus norvegicus [2], 42%; in the data set on Rattus norvegicus [3] it was 25%; with Rattus norvegicus [4], 38%; in the data set on Rattus norvegicus [6], 36%. The Activity in the data set on Rattus norvegicus [9] amounted to 20%; in the data set on Rattus norvegicus [5], 41%; in the data set on Rattus norvegicus [7], 64%; in the data set with Rattus norvegicus [8], 53%. Besides, in [10], the LD50 at 24 h was greater than 300 mg/kg. In addition, in the data set on Rattus norvegicus [11], the ED50 was determined as 29 mg/kg.
Take `Cc1sc2nc3[nH]c(Nc4ccccc4)nn3c(=O)c2c1C`: the inhibition in vivo at 20 mg/kg was found to be 36% in the data set on Rattus norvegicus [1]; 9% in the data set with Rattus norvegicus [2]; 12% in the data set with Rattus norvegicus [3]; 20% with Rattus norvegicus [4]; 25% with Rattus norvegicus [6]. The Activity was 5% with Rattus norvegicus [5], 26% with Rattus norvegicus [7] and 17% with Rattus norvegicus [8].
Regarding `Cc1ccc(Nc2nn3c(=O)c4c(C)c(C)sc4nc3[nH]2)cc1`, the inhibition in vivo at 20 mg/kg in the data set on Rattus norvegicus [1] worked out at 33%; with Rattus norvegicus [2], 21%; in the data set with Rattus norvegicus [3], 5%; with Rattus norvegicus [4], 24%; in the data set on Rattus norvegicus [6], 18%. Moreover, the Activity in the data set with Rattus norvegicus [5] came to 23%; in the data set with Rattus norvegicus [7], 44%; in the data set with Rattus norvegicus [8], 31%.
With `CCOC(=O)Cc1nn2c(=O)c3c(C)c(C)sc3nc2[nH]1`, the inhibition in vivo at 20 mg/kg came out at 47% in the data set on Rattus norvegicus [1]; 47% in the data set on Rattus norvegicus [2]; 53% with Rattus norvegicus [3]; 40% in the data set on Rattus norvegicus [4]; 56% in the data set with Rattus norvegicus [6]. The Activity came to 20% in the data set on Rattus norvegicus [9], 19% in the data set with Rattus norvegicus [5], 62% in the data set on Rattus norvegicus [7] and 47% in the data set on Rattus norvegicus [8]. Further, the LD50 at 24 h in data set [10] was greater than 300 mg/kg. In addition, the ED50 in the data set on Rattus norvegicus [11] came to 28.1 mg/kg.
`Cc1sc2nc3[nH]c(CC(=O)Nc4ccccc4)nn3c(=O)c2c1C`: the inhibition in vivo at 20 mg/kg in the data set on Rattus norvegicus [1] was 50%; in the data set with Rattus norvegicus [2] it was 42%; with Rattus norvegicus [3] it was 37%; in the data set with Rattus norvegicus [4], 37%; with Rattus norvegicus [6], 40%. Further, the Activity was 20% with Rattus norvegicus [9], 21% in the data set with Rattus norvegicus [5], 51% in the data set on Rattus norvegicus [7] and 36% in the data set on Rattus norvegicus [8]. Further, in [10], the LD50 at 24 h was greater than 300 mg/kg. The 50% effective dose (ED50) in the data set with Rattus norvegicus [11] turned out to be 26.1 mg/kg.
On to `Cc1sc2nc3[nH]c(CC(=O)Nc4ccc(Cl)cc4)nn3c(=O)c2c1C`, for which the inhibition in vivo at 20 mg/kg with Rattus norvegicus [1] is 36%; in the data set on Rattus norvegicus [2] it was 33%; in the data set on Rattus norvegicus [3], 28%; in the data set on Rattus norvegicus [4] it was 38%; in the data set with Rattus norvegicus [6] it was 29%. Besides, the Activity is recorded as 28% in the data set with Rattus norvegicus [5], 40% in the data set with Rattus norvegicus [7] and 32% in the data set on Rattus norvegicus [8].
Consider `COc1ccc(NC(=O)Cc2nn3c(=O)c4c(C)c(C)sc4nc3[nH]2)cc1`, for which the inhibition in vivo at 20 mg/kg with Rattus norvegicus [1] was found to be 41%; with Rattus norvegicus [2], 47%; with Rattus norvegicus [3] it was 40%; in the data set on Rattus norvegicus [4], 38%; in the data set on Rattus norvegicus [6] it was 43%. The Activity entry in the data set on Rattus norvegicus [9] is “Non-toxic”; with Rattus norvegicus [5], 14%; in the data set on Rattus norvegicus [7], 42%; in the data set with Rattus norvegicus [8] it was 35%. The LD50 at 24 h in data set [10] is greater than 300 mg/kg. In addition, the ED50 in the data set on Rattus norvegicus [11] worked out at 18.4 mg/kg.
On to `Cc1sc2nc3ncc(-c4ccccc4)nn3c(=O)c2c1C`, for which the inhibition in vivo at 20 mg/kg with Rattus norvegicus [1] amounted to 38%; with Rattus norvegicus [2], 14%; in the data set on Rattus norvegicus [3], 28%; in the data set with Rattus norvegicus [4], 38%; with Rattus norvegicus [6], 34%. The Activity in the data set on Rattus norvegicus [5] was determined as 17%; in the data set on Rattus norvegicus [7], 50%; in the data set on Rattus norvegicus [8], 34%.
In the case of `Cc1sc2nc3ncc(-c4ccc(Cl)cc4)nn3c(=O)c2c1C`, the inhibition in vivo at 20 mg/kg with Rattus norvegicus [1] is 36%; in the data set with Rattus norvegicus [2], 14%; with Rattus norvegicus [3], 12%; in the data set on Rattus norvegicus [4], 18%; in the data set on Rattus norvegicus [6], 20%. The Activity with Rattus norvegicus [5] stood at 6%; with Rattus norvegicus [7], 23%; in the data set with Rattus norvegicus [8] it was 11%.
As to `O=C([O-])Cc1ccccc1Nc1c(Cl)cccc1Cl.[Na+]` [DICLOFENAC SODIUM], the inhibition in vivo at 20 mg/kg in the data set on Rattus norvegicus [1] came out at 44%; in the data set with Rattus norvegicus [2] it was 38%; in the data set on Rattus norvegicus [4], 40%; with Rattus norvegicus [6], 52%. The Activity with Rattus norvegicus [9] came out at 20%; in the data set on Rattus norvegicus [5], 30%; with Rattus norvegicus [7] it was 56%. Moreover, the 50% effective dose (ED50) in the data set with Rattus norvegicus [11] was 25.1 mg/kg.
